Here are results for four molecules from ChEMBL document CHEMBL1208669, “Synthesis of 2-(pyrimidin-2-yl)-1-phenyl-2,3,4,9-tetrahydro-1H-beta-carbolines as antileishmanial agents” (Eur J Med Chem, 2010).

Data set [1] deals with Leishmania donovani. Description: Antileishmanial activity against amastigote of Leishmania donovani MHOM/IN/80/Dd8 infected in mouse J774A1 cells at 0.25 to 10 ug/ml after 72 hrs by luciferase reporter gene assay. To be noted: j774.a1. The data set is classed as functional, organism-based. Put shortly:
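J774A.1 macrophages were seeded at 1.5 × 10⁴ cells/well in RPMI-1640 + 10% FCS, 37 °C, CO₂, for 24 h. They were then infected with stationary-phase luciferase-transfected Dd8 promastigotes (2.25 × 10⁵/well), which transform to amastigotes. Compounds (0.25–10 range) were added in fresh medium for 72 h. Medium was removed, PBS and Steady Glo added, and luminescence read. Inhibition vs untreated controls; IC50 by logit regression.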

The test system of data set [2] is KB. Description: Cytotoxicity against human KB cells by MTT assay. The data set is classed as functional, cell-based.
Data set [3] deals with Vero. Description: Cytotoxicity against african green monkey Vero cells by MTT assay. The format is cell-based. To be noted: chlorocebus sabaeus.
Data set [4] concerns MCF7. Description: Cytotoxicity against human MCF7 cells by MTT assay. The data set is classed as functional, cell-based.
The subject of data set [5] is Leishmania donovani. Description: Antileishmanial activity against promastigotes of Leishmania donovani MHOM/IN/80/Dd8 after 72 hrs by luciferase reporter gene assay relative to control. The format is functional. Put shortly:
(§1)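 Dd8 promastigotes transfected with firefly luciferase were kept in medium 199 + 10% FCS with antibiotics under G418. Late-log cells were incubated 72 h with serial drug dilutions, with parallel DMSO dilutions as controls. An aliquot was mixed 1:1 with Steady Glo and luminescence read as RLU. % inhibition = (N − n) × 100/N versus untreated control RLU; tested as serial dilutions or single concentration.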

For data set [6], the system named is DU-145. Description: Cytotoxicity against human DU145 cells by MTT assay. The format is functional, cell-based.
For data set [7], the system named is C-33-A. Description: Cytotoxicity against human C33A cells by MTT assay. The data set is classed as functional, cell-based.
Data set [8] has as its system MCF7. Description: Cytotoxicity against human MCF7 cells up to 50 ug/ml by MTT assay. The format is functional, cell-based.
In data set [9] the test system is KB. Description: Cytotoxicity against human KB cells up to 50 ug/ml by MTT assay. The data set is classed as functional, cell-based.
Data set [10] has as its system Vero. Description: Cytotoxicity against african green monkey Vero cells up to 50 ug/ml by MTT assay. The data set is classed as cell-based. The following applies: chlorocebus sabaeus.
Data set [11] deals with DU-145. Description: Cytotoxicity against human DU145 cells up to 50 ug/ml by MTT assay. The data set is classed as functional, cell-based.
In data set [12] the test system is C-33-A. Description: Cytotoxicity against human C33A cells up to 50 ug/ml by MTT assay. The format is functional, cell-based.
Data set [13] has as its system Leishmania donovani. Description: Antileishmanial activity against promastigotes of Leishmania donovani MHOM/IN/80/Dd8 at 500 ug/ml after 72 hrs by luciferase reporter gene assay relative to control. The format is functional, organism-based. The method in brief:
as §1

The subject of the next data set is J774.A1. Description: Selectivity index, ratio of CC50 for mouse J774A1 cells to IC50 for amastigote of Leishmania donovani MHOM/IN/80/Dd8. The data set is classed as functional. The method in brief:
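Ratio of CC50 (J774A.1 MTT, 72 h) to IC50 against intracellular amastigotes in J774A.1 macrophages (luciferase read-out, 72 h).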

Data set [14] relates to Leishmania donovani. Description: Antileishmanial activity against Leishmania donovani. The format is functional, organism-based.

Values after ≈ are worked out from the molar mass of the structure shown. Active and inactive are the calls of the source. The calls are words filed in the database; no cut-off is given here.

For `Clc1cc(Cl)nc(N2CCc3c([nH]c4ccccc34)C2c2ccc3c(c2)OCO3)n1` (racemic), the IC50 entry with Leishmania donovani [1] was “Not Active”; in the data set with KB [2] it was 3.9 µg/mL (≈ 8.88 µM); with Vero [3] it was 8.2 µg/mL (≈ 18.7 µM); in the data set on MCF7 [4], 4.3 µg/mL (≈ 9.79 µM); with DU-145 [6], 8.9 µg/mL (≈ 20.3 µM); in the data set on C-33-A [7], 3.3 µg/mL (≈ 7.51 µM). In the data set on Leishmania donovani [5], the “inhibition (INH)” value turned out to be 33.57%.

Consider `Clc1cc(Cl)nc(N2CCc3c([nH]c4ccccc34)C2c2ccc(OCc3ccccc3)cc2)n1` (racemic), for which, in the data set with Leishmania donovani [1], the IC50 entry was “Not Active”. Also, the result in the data set on MCF7 [8], in the data set with KB [9], in the data set with DU-145 [11] and in the data set with C-33-A [12] was inactive. Besides, the “inhibition (INH)” value with Leishmania donovani [5] is given as 36.85%. The Activity entry with Vero [10] was “Non-toxic”.

In turn, sodiumstilbogluconate gave an inhibition in the data set on Leishmania donovani [13] of 40%. For the same molecule, the Ratio CC50/IC50 in the data set with J774.A1 was determined as 6.38.

`C=CC1CN2CCc3c([nH]c4ccccc34)[C@@H]2C[C@@H]1[C@@H](C(=O)OC)[C@H]1NCCc2c1[nH]c1ccccc21` (some centres not stated) [BUCHTIENINE]: the half-maximal inhibitory concentration (IC50) in the data set with Leishmania donovani [14] is above 0.3 µg/mL.
